pIC50: −log10 of the molar value. Calls of active or inactive are those of the source.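 How the source made its calls: active means compounds whose mean IC50 across repeat dose response tests falls below a set limit; inactive means the rest.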
Test system: AML12 mouse hepatocytes, BODIPY lipid droplet imaging
Test: hepatocyte lipid droplet accumulation inhibitors, dose response, imaging, AML12 mouse hepatocytes, high-content (AID 463191)
Conditions: cells loaded with 100 µM oleic acid
In short: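 Test system: AML12 mouse hepatocyte cell line, lipid droplet imaging. Compound: Seven-point series from 32 to 0.5 µM, 0.32% DMSO. Incubation: cells grown about 20 h at 37 °C, then overnight compound exposure.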

Row | Structure (SMILES) | pIC50 | IC50
1 | COc1ccc(Cl)cc1NC(=O)CN(C)C(=O)CCCc1c[nH]c2ccccc12 | 5.64 | 
2 | CCOc1ccc(CCNC(=O)CCc2nnc3ccc(N4CCCC4)nn23)cc1OCC | 5.74 | 
3 | Cc1sc(NC(=O)Cc2ccc3c(c2)OCO3)nc1-c1ccc2c(c1)CCN2C(=O)c1ccccc1F | 5.75 | 
4 | CCCc1cc(N2CCCC2)n2nc(C)c(-c3ccccc3)c2n1 | 5.96 | 
5 | CCOc1ccc(CCNC(=O)CN2CCN(Cc3ccccc3C)C2=O)cc1OCC | 6.03 | 
6 | COc1ccc(C(=O)OC(C)C(=O)NC(C)CCc2ccccc2)cc1OC (centres undefined) | 5.59 | 
7 | CCOc1cc2c(cc1OCC)C(c1ccccc1)N(c1ccccc1)C(=O)C2 (centres undefined) | 6.01 | 
8 | COc1cccc(C(=O)NC2CCCc3c2cnn3-c2cc(C)cc(C)c2)c1 (centres undefined) | 5.69 | 
9 | O=C(NCc1ccccc1)C(c1ccccc1F)N(C(=O)c1csnn1)C1CCCC1 (centres undefined) | 5.46 | 
10 | CCOc1ccc(CCNC(=O)COc2cc(=O)n(C)c3ccccc23)cc1OCC | 5.40 | 
11 | CCOc1ccc(CCNC(=O)Cn2nc(C)n3cccc3c2=O)cc1OCC | 5.70 | 
12 | Cc1ccc(-n2nc3c(=O)n(CC(=O)NC(C)CCc4ccccc4)nc(C)c3c2C)cc1 (centres undefined) | 6.24 | 
13 | COc1ccc(OC)c(NC(=O)Cc2coc3ccc4ccccc4c23)c1 |  | 11.4 µM (inactive)
14 | Cc1cc(C)cc(NC(=O)CCC(=O)Nc2cc(C)on2)c1 |  | 7.62 µM (inactive)
15 | CCOc1ccc(CCNC(=O)c2cc3sc(Cl)cc3n2C)cc1OCC | > 6.30 | 
16 | COc1cccc(NC(=O)CCC(=O)Nc2cc(OC)c(NC(=O)c3cccs3)cc2OC)c1 | 6.12 | 
17 | CC(C)COc1cccc(-c2cc(C(=O)Nc3ccon3)c3ccccc3n2)c1 | 5.42 | 
18 | CCC(C)(C)NC(=O)C(c1ccc(OC)cc1)N(Cc1cccs1)C(=O)CCC(=O)Nc1cc(C)on1 (centres undefined) | 5.65 | 
19 | CCOc1ccc(CCNC(=O)CCC(=O)N2CCOc3ccc(C)cc32)cc1OCC | 5.84 | 
20 | CCOc1ccc(CCNC(=O)c2c(C)nn(-c3ccccc3)c2Cl)cc1OCC |  | 7.56 µM (inactive)
21 | CC(Sc1nnc(Nc2ccccc2)s1)C(=O)Nc1nc(-c2ccccc2)cs1 (centres undefined) |  | 5.77 µM (inactive)
22 | CCCCn1c(N)c(-c2nc3ccccc3s2)c2c([N+](=O)[O-])nn(CC)c(=O)c21 |  | 9.33 µM (inactive)
23 | O=C(NCc1ccc2c(c1)OCO2)c1cc(-c2ccccc2)c(N2CCOCC2)s1 | 6.15 | 
24 | COc1ccc(NC(=O)CSc2nc3ccccc3nc2N2CCCCC2)cc1 | 5.93 | 
25 | CCOc1ccc(CCNC(=O)CCS(=O)(=O)c2ccc(Br)cc2)cc1OCC | 5.49 | 

Row | Structure (SMILES) | pIC50 | IC50
26 | COc1ccc(CCNC(=O)c2ccc(CNc3nc(=S)[nH]c4ccccc34)cc2)cc1OC | 5.89 | 
27 | CCOc1ccc(CCNC(=O)COC(=O)c2ccc(OC)c(OC)c2OC)cc1OCC | > 6.30 | 
28 | CCOc1ccc(CCNC(=O)c2ccc3ccccc3n2)cc1OCC | 5.88 | 
29 | CCOc1ccc(CCNC(=O)C2CC(=O)N(Cc3ccc(OC)cc3)C2)cc1OCC (centres undefined) | 5.42 | 
30 | CCOC(=O)c1cc(CC)sc1NC(=O)C1CC(=O)NN1Cc1ccccc1 (centres undefined) | 6.24 | 
31 | CCCCOc1ccc(/C=C/C(=O)OCC(=O)c2c(N)n(C)c(=O)n(C)c2=O)cc1OCC |  | 28.8 µM (inactive)
32 | COc1ccc(C(=O)OC(C)C(=O)Nc2cc(C(F)(F)F)ccc2Cl)c(OC)c1OC (centres undefined) | 6.07 | 
33 | COc1ccc(-c2csc(NC(=O)c3ccc(OCC(=O)N4CCOCC4)c(OC)c3)n2)cc1 | 6.11 | 
34 | COc1ccc(Cl)cc1NC(=O)CN1C(=O)NC2(CCCC2)C1=O | 5.37 | 
35 | Cc1cccc(NC(=O)CSc2nnc(C)c(=O)n2N)c1 |  | 6.65 µM (inactive)
36 | CCc1c(C#N)c(SCCC(=O)Nc2cccc(OC)c2)nc2c1C(=O)CC(C)(C)C2 | 5.85 | 
37 | CCOc1ccc2nc(NC(=O)CSc3nc4ccccc4c(=O)n3Cc3ccco3)sc2c1 | 6.21 | 
38 | CCOc1ccc(CCNC(=O)Nc2cccc(OC)c2)cc1OCC | > 6.30 | 
39 | COCCCn1c(SCC(=O)Nc2ccc(NC(=O)c3ccco3)c(OC)c2)nc2ccccc2c1=O | 5.73 | 
40 | CCOc1ccccc1NC(=O)N1CCC(C(=O)c2ccc(F)cc2)CC1 | 5.35 | 
41 | CCOc1ccc(CCNC(=O)CSc2cc(=O)n(C)c3ccccc23)cc1OCC | 6.08 | 
42 | CCC(C(=O)NCCc1ccccc1OC)n1nc(C)c2c(C)n(-c3ccccc3)nc2c1=O (centres undefined) | 5.49 | 
43 | Cc1ccc(CNC(=O)c2ccc(N3CCC4(CC3)CC(c3ccccc3)=NO4)c(N)c2)cc1 | 5.46 | 
44 | CCOc1ccc(C(=O)OCC(=O)Nc2nc(OC)cc(OC)n2)cc1OCC | 5.95 | 
45 | CCOc1ccc(CCNC(=O)c2cc(-c3ccccc3)c(N3CCOCC3)s2)cc1OCC | > 6.30 | 
46 | CCOc1ccc(CCNC(=O)CCC(=O)N2CCSc3ccccc32)cc1OCC | > 6.30 | 
47 | COc1cccc(CNC(=O)CCCc2c[nH]c3ccccc23)c1 |  | 6.6 µM (inactive)
48 | COc1ccc(C(C(=O)NC(C)(C)C)N(Cc2ccccc2)C(=O)CCC(=O)Nc2cc(C)on2)cc1 (centres undefined) |  | 8.98 µM (inactive)
49 | Cc1ccc(-n2nc3c(=O)n(C(C)C(=O)NCCc4cccs4)nc(C)c3c2C)cc1 (centres undefined) | 5.49 | 

Reference: PubChem BioAssay AID463191 (Sanford-Burnham Center for Chemical Genomics, 2010)
